# pEC50, pIC50: −log10 of the molar value. Values joined by “and” are separate entries in the source; they are usually repeats but may differ in a detail not shown here. Equal values may be shown once.
# Columns and labels:
# [1] = system: M-NFS-60 cells; experiment: M-NFS-60 cell proliferation assay; type: cell-based, mouse; conditions: 1,000 ng/mL versus 10 ng/mL CSF1
# [2] = Plasma protein binding, human plasma; type: in vitro ADME
# [3] = system: TGCT patients; conditions: across all trials of pexidartinib in TGCT; cited from earlier work
# [4] = system: human osteoclast precursors; experiment: Osteoclast differentiation assay; type: cell-based; conditions: 240 h, read-out: IC50, osteoclast differentiation
# Outline: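 Human osteoclast precursors thawed into complete medium with 66 ng/mL RANKL and 33 ng/mL human CSF1. Plated at 2,500 cells/well onto serially diluted test compound in triplicate (0.1% DMSO final). Cultured 10 days at 37°C. Differentiation read as tartrate-resistant acid phosphatase activity in supernatant, absorbance at 550 nm.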
# [5] = system: CSF1R signaling (phospho-ERK) in monocytes in human whole blood; experiment: Whole blood phospho-ERK flow cytometry assay; type: cell-based; conditions: Monocyte, read-out: adjusted free IC50
# Outline: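 Whole blood from a healthy donor (K2EDTA) incubated with test compound in 100 µL aliquots for 4 h at 37°C, then stimulated with CSF1 10 ng/mL for 5 min. RBCs lysed and cells fixed, permeabilized on ice, and stained with anti-CD14-PE and anti-phospho-ERK1/2. Median phospho-ERK fluorescence measured in CD14⁺ cells, from 50,000 events in the WBC gate.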
# [6] = Plasma protein binding, mouse plasma; type: in vitro ADME
# [7] = system: CSF1-stimulated cFOS expression in mouse spleens; experiment: Mouse PK/PD model, six daily oral doses; type: in vivo
# [8] = Mouse pharmacokinetics after a single oral dose; type: in vivo, DBA/1 mice; conditions: 3.75 mg/kg single oral dose
# [9] = Mouse pharmacokinetics at steady state; type: in vivo, DBA/1 mice; conditions: female, DBA/1, mouse, plasma, po, 3 mg/kg
# [10] = system: PC3 prostate cancer peritibial implant xenograft; experiment: PC3 peritibial implant bone invasion xenograft model; type: in vivo, nude mice; conditions: 10 mg/kg once or twice daily, oral
# Outline: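 Male athymic nude mice acclimated 7 days, then implanted with 1×10^6 PC3 cells in serum-free MEM between tibia and fibula of the right leg. Randomized by body weight. Oral dosing began 6 h post-implant, days 1–32: 0.4% HPMC vehicle or test compound 10 mg/kg once or twice daily, n = 20 per group. Tumor burden = (length × width²)/2 from calipers, measured 2–3 times weekly.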
# [11] = system: MC38 colorectal cancer; experiment: MC38 syngeneic colorectal cancer model; type: in vivo, C57BL/6 mice
# Outline: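 Female C57BL/6 mice implanted s.c. in the lower right flank with 1×10^6 MC38 cells in PBS. Randomized at mean tumor 104 mm³ and dosed days 12–39: test compound 10 mg/kg oral daily (0.4% HPMC vehicle) plus isotype or anti-PD1 10 mg/kg i.p. twice weekly, n = 15. Five per group taken day 32, 2 h post-dose; fresh tumors analysed by flow cytometry (macrophages CD45/CD11b/F4/80).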
# [12] = system: CD68+ macrophages; experiment: CD68+ macrophages in rat tissues; type: in vivo, Sprague-Dawley rats; conditions: 15 mg/kg/day orally, 14 days
# Outline: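 Male Sprague-Dawley rats dosed orally for 14 days with 0.4% HPMC vehicle or test compound 15 mg/kg daily (5 per group). FFPE organ tissues stained for CD68 with DAPI counterstain. Five nonoverlapping fields imaged at 20× per tissue. Total cell counts and CD68⁺ cell density (cells/mm²) determined.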
# [13] = Crossover pharmacokinetic study in rats; type: in vivo, Sprague-Dawley rats
# Outline: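 Crossover design in 3 fasted male Sprague-Dawley rats. Single IV dose of 1 mg/kg in 20% Captisol / 25 mmol/L pH 2 phosphate buffer, or oral 10 mg/kg in 0.4% HPMC. Plasma sampled at 0, 0.083 (IV only), 0.25, 0.5, 1, 2, 4, 6, 8, 12 and 24 h and analysed by LC/MS.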
# [14] = Crossover pharmacokinetic study in dogs; type: in vivo, Beagle dogs
# Outline: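 Crossover design in 3 fasted male Beagle dogs. Single IV dose of 1 mg/kg in 20% Captisol / 25 mmol/L pH 2 phosphate buffer, or oral 3, 10 or 30 mg/kg in 0.4% HPMC. Plasma sampled at 0, 0.083 (IV only), 0.25, 0.5, 1, 2, 4, 6, 8, 12 and 24 h. Quantified by LC/MS.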
# [15] = system: cytochrome P450 (CYP) isoforms (all isoforms studied); experiment: Cytochrome P450 inhibition, all isoforms studied; type: in vitro ADME
# [16] = system: cytochrome P450 (CYP) isoforms; experiment: Cytochrome P450 inhibition, all isoforms studied; type: in vitro ADME
# [17] = target: MDR1 drug transporter (Homo sapiens, UniProt P08183); experiment: MDR1 transporter inhibition; type: in vitro ADME
# MDR1 drug transporter, sequence (P08183 whole entry): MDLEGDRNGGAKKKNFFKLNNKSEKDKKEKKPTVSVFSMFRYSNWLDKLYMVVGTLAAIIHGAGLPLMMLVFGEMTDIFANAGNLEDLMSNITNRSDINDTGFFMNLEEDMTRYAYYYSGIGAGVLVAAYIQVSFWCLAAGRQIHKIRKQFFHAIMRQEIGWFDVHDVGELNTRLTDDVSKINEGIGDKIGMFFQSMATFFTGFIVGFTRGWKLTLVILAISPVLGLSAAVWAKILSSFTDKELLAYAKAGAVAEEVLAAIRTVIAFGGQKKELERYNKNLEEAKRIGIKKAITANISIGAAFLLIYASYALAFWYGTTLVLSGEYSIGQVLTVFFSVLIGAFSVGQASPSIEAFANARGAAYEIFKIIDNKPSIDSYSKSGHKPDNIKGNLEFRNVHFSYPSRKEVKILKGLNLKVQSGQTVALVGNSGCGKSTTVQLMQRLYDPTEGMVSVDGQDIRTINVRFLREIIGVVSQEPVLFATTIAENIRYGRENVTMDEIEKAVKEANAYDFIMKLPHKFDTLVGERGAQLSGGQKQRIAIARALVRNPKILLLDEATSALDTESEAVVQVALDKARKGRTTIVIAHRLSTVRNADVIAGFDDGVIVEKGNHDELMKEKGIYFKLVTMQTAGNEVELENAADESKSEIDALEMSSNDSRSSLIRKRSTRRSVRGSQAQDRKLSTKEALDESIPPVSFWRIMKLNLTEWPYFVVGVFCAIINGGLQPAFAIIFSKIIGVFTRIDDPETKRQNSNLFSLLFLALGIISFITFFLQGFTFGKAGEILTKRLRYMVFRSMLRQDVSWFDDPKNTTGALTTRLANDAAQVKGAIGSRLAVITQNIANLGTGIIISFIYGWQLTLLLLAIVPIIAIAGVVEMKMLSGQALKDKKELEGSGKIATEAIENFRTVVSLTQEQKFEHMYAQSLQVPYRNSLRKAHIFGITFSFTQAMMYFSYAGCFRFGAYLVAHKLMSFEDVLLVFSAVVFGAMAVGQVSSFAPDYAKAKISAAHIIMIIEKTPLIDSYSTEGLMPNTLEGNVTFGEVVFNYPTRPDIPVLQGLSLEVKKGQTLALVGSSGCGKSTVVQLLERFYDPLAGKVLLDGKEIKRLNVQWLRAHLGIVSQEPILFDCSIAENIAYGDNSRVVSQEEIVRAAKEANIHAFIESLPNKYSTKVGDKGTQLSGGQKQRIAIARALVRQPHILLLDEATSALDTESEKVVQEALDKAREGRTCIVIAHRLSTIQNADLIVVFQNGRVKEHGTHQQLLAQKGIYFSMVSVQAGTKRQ
# [18] = target: hERG channel (Homo sapiens, UniProt Q12809); experiment: Predictor hERG fluorescence polarization binding assay
# hERG channel, sequence (Q12809 whole entry): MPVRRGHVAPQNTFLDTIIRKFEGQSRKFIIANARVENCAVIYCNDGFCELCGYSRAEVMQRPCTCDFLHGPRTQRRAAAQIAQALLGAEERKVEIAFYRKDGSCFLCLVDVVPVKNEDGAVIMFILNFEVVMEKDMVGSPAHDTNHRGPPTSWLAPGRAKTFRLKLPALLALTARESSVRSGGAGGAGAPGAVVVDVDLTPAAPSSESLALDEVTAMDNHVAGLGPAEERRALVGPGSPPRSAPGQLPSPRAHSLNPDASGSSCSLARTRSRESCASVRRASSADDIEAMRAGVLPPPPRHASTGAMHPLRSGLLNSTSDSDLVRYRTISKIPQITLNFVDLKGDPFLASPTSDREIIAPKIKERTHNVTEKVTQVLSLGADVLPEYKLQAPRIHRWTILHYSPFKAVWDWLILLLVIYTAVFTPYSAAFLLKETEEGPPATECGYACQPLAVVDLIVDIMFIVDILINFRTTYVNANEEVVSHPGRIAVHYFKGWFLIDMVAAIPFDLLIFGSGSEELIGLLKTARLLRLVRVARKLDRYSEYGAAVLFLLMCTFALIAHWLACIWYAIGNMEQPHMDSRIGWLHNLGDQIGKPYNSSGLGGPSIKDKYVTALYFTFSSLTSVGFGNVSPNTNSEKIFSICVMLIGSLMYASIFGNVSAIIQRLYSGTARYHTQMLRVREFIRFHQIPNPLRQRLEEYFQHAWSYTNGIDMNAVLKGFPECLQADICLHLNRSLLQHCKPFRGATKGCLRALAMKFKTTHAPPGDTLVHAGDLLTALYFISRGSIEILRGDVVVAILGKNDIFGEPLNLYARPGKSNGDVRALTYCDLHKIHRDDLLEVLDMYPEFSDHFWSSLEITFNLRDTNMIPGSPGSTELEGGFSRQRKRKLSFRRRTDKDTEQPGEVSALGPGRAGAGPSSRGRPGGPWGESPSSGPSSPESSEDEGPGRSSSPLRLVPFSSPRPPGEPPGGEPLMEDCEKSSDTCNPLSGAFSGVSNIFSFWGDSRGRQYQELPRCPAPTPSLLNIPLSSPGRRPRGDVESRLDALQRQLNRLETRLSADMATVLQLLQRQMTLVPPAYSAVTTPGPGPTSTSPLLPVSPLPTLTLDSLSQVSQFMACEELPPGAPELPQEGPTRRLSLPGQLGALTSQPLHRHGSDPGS
# [19] = system: tenosynovial giant cell tumor (TGCT); experiment: Phase I/II study DCC-3014-01-001; type: in vivo, human
# [20] = male, Sprague-Dawley, rat, plasma, intravenous, 1 mg/kg
# [21] = male, beagle, dog, plasma, intravenous, 1 mg/kg
# [22] = 3 TGCT patients, cycle 2 day 1, trough and 4 hours after dose
compound,measurement,setting,value
"FC(F)(F)c1ccc(CNc2ccc(Cc3c[nH]c4ncc(Cl)cc34)cn2)cn1 [Pexidartinib, pexidartinib]",loss of potency at high CSF1 ligand concentration,[1],3.8 fold
same,plasma protein binding,[2]; method and source not stated,> 99 % bound
same,serious hepatic adverse events assessed as probably drug-related,[3],five
"Cc1nc(-c2cnc(NC(C)C)n(C)c2=O)ccc1Oc1ccnc(-c2cnn(C)c2)c1 [Vimseltinib, vimseltinib]",pIC50,[4],8.03
same,pIC50,[5],~7.85
same,bound to proteins in plasma,"[2]; human plasma, in vitro ultracentrifugation assay",approximately 96.5%
same,bound in plasma,[6],approximately 97.2%
same,inhibition of cFOS expression,"[7]; 3 mg/kg, six daily doses, at 24 and 48 hours",approximately 50%
same,inhibition of cFOS expression,"[7]; 3 mg/kg, six daily doses, for 12 hours",≥ 90%
same,EC50,"[7]; Mus musculus, po, read-out: free EC50",0.012 µg/mL and 28 nM
same,EC80,[7]; all animals in the steady-state study,"1,700 ng/mL"
same,inhibition of cFOS expression,"[7]; six daily oral doses of 1, 3, and 10 mg/kg",significantly inhibited cFOS expression
same,AUC0–24,[8],"28,987 ng*hour/mL"
same,AUC(0-t),[9],49300 ng·h/mL
same,primary tumor growth,[10],not affected
same,bone degradation (CT score 0–4),"[10]; to day 32, n = 20/cohort",statistically significant protection from bone degradation
same,reduction of TAMs in the primary tumor,"[11]; after 3 weeks of dosing, flow cytometry",> 6 fold
same,tumor growth inhibition (%TGI),"[11]; day 32, vimseltinib 10 mg/kg orally every day, anti-PD1 10 mg/kg i.p. twice a week",52%
same,decrease in liver CD68+ macrophages,[12]; P < 0.0001,68%
same,decrease in colon CD68+ macrophages,[12]; P = 0.17,47%
same,Vd,[13]; [20],0.69 L/kg
same,clearance,[13]; [20],0.5 mL/min/kg
same,half-life,[13]; [20],14.2 h
same,oral bioavailability,"[13]; rats, 10 mg/kg oral versus 1 mg/kg IV",76 % F
same,oral bioavailability,"[14]; dogs, simple vehicle",~ 30 % F
same,Vd,[14]; [21],1.33 L/kg
same,clearance,[14]; [21],2.5 mL/min/kg
same,half-life,[14]; [21],6.8 h
same,pIC50,[15],< 4.12
same,time-dependent or metabolism-dependent inhibition of any CYP isoform,[16],no time-dependent or metabolism-dependent inhibition of any CYP isoform
same,pIC50,[17],5.36
same,pEC50,[18],< 4.60
same,"EC20, hERG binding",[18]; in vitro binding assay,19.4 µM
same,average plasma concentration,[19]; [22],approximately 500 ng/mL
same,average plasma concentration (total drug),[19]; [22],"~ 1,200 nmol/L"
same,plasma CSF1 and IL34 levels,"[19]; 3 patients with TGCT, cycle 2 day 1, 30 mg once a day for 5 days then 30 mg twice weekly",increases in CSF1 and IL34 levels
same,"change in tumor size (RECIST v1.1, MRI)","[19]; patient 2, right hip TGCT, after two cycles",−25%
